UPR XBP1 act – activators of adaptive XBP1 UPR arm, primary screen, cell-based, CHO-XBP1 luciferase reporter, luminescence, uHTS | IRE1-XBP1 UPR activation; percent of tunicamycin response, DMSO as zero | activation, % at 20 µM | actives 0.33% (n = 330,000) | AID 463104, 2010;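 active = versus positive control, 20 µM dose yields 30% or more activation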
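Test system: CHO-XBP1 luciferase reporter cells | Buffer or medium: Serum-containing F12 medium, 10% FBS | Schedule: 6 h compound exposure at 37 °C, 5% CO2 | Detection: Steady-Glo luciferase glow luminescence, 10 min after reagent addition | Read-out basis: Activation, % of tunicamycin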
Bfl-1 A1 inh – caspase 3/7 activation in MEF A1-2A-BIM cells, primary screen, A1 inhibitor project, cell-based, luminescence, HTS | Caspase-Glo 3/7 luminescence, 3 h; percent of clofoctol response, vehicle zero | caspase activation, % (concentration not given with the values) | actives 0.066% (n = 330,000);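 active = over half of replicate activation scores above 10%, or exactly half above 10 with the replicate mean above 10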
UPR CHOP act – activators of apoptotic CHOP UPR arm, primary screen, cell-based, CHO-CHOP luciferase reporter, luminescence, uHTS; UPR activation; percent of tunicamycin response over DMSO baseline; activation, % at 10 µM; actives 0.34% (n = 330,000);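 active = at 10 µM dose, activation of 40% or more, normalized to positive control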
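assay system = CHO CHOP reporter cells | amount = 500 CHO-CHOP cells per well | buffer or medium = F12 with 10% FBS | incubation = 16-18 h cell attachment, then 6 h compound exposure, 37 °C | detection = luminescence read with Steady-Glo | read-out = percent activation relative to tunicamycin control | controls = tunicamycin high control, DMSO low control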
CHOP inhibitor – inhibitors of CHOP promoter induction, primary screen, cell-based, unfolded protein response, luciferase reporter; CHO-K1 CHOP-promoter luciferase, tunicamycin-induced, 15-18 h; inhibition, % at 10 µM; actives 3.8% (n = 220,000); AID 2732, 2010;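 active = compounds that reduced the stress-induced luciferase reporter signal by more than about 70% of percent inhibition, limit read from the data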
Numbers stand for hits. Many of the other results were omitted from the sample, so hits are more common in it than they were.

For Cc1ccc(Nc2nc(-c3ccc(S(=O)(=O)N4CCOCC4)cc3)cs2)cc1Cl the results were UPR XBP1 act inactive, Bfl-1 A1 inh inactive, UPR CHOP act inactive and CHOP inhibitor 88.4.
Screening CCC(=NNC(=O)c1cccc(S(=O)(=O)N2CCOCC2)c1)c1ccccc1 returned UPR XBP1 act inactive, Bfl-1 A1 inh inactive and UPR CHOP act inactive.
For CCc1ccc(C2C3=C(CC(C)(C)CC3=O)Nc3c2c(=O)[nH]c2nc(C)nn32)cc1 (stereo not drawn) the results were UPR XBP1 act inactive, Bfl-1 A1 inh 6.1, UPR CHOP act inactive and CHOP inhibitor inactive.
For Cc1cc(C)cc(OCC(=O)Nc2cccc(S(=O)(=O)NC3=NCCC3)c2)c1 the results were UPR XBP1 act inactive, Bfl-1 A1 inh inactive and UPR CHOP act inactive.
`CCN(CC)C(=O)CN1C(=O)C(=O)c2ccccc21` gave UPR XBP1 act inactive, Bfl-1 A1 inh inactive, UPR CHOP act inactive and CHOP inhibitor inactive.
`Cc1ccc(-n2ncc3c2CCCC3NC(=O)CCN2CCCC2=O)cc1C` (stereo not drawn) gave UPR XBP1 act inactive, Bfl-1 A1 inh inactive and UPR CHOP act inactive.
`N#Cc1c(N)nc2c(c1-c1ccc3c(c1)OCO3)CCCCCC2` gave UPR XBP1 act inactive, Bfl-1 A1 inh inactive, UPR CHOP act inactive and CHOP inhibitor 86.0.
COc1ccc(-c2nc(-c3ccc(O)cc3O)cs2)cc1OC was read as CHOP inhibitor 85.
For COc1ccc(Nc2nc(C)cc(=O)[nH]2)c(OC)c1 the results were UPR XBP1 act inactive, Bfl-1 A1 inh inactive, UPR CHOP act inactive and CHOP inhibitor inactive.
For CCC(Sc1nc2ccc(C)cc2[nH]1)C(=O)O (stereo not drawn) the results were UPR XBP1 act inactive, Bfl-1 A1 inh inactive, UPR CHOP act inactive and CHOP inhibitor inactive.
`O=C(Nc1nnc(-c2ccccc2Cl)s1)C1CCN(S(=O)(=O)c2ccc(Cl)cc2)CC1` gave UPR XBP1 act inactive, Bfl-1 A1 inh inactive, UPR CHOP act inactive and CHOP inhibitor inactive.
`CCN(CC)c1ccc(N/C(N)=N/c2nc(C(F)(F)F)cc(=O)[nH]2)cc1` gave UPR XBP1 act inactive, Bfl-1 A1 inh inactive, UPR CHOP act inactive and CHOP inhibitor 73.
For O=C(CN1CCN(S(=O)(=O)c2ccc(F)cc2)CC1)c1ccc(O)c(O)c1 the results were UPR XBP1 act inactive, Bfl-1 A1 inh inactive, UPR CHOP act inactive and CHOP inhibitor inactive.
Screening C=CCc1ccccc1OCC(O)CN1CCN(C(=O)OCC)CC1 (stereo not drawn) returned UPR XBP1 act inactive, Bfl-1 A1 inh inactive, UPR CHOP act inactive and CHOP inhibitor inactive.
O=C1CC(NCC2CCCO2)C(=O)N1c1ccc(F)cc1 (stereo not drawn) was read as UPR XBP1 act inactive, Bfl-1 A1 inh inactive, UPR CHOP act inactive and CHOP inhibitor inactive.
For Cc1occc1C(=O)N/N=C/c1ccc(OCc2ccccc2)cc1 the results were UPR XBP1 act inactive, Bfl-1 A1 inh inactive, UPR CHOP act inactive and CHOP inhibitor 71.
`CC(=O)Nc1ccc(S(=O)(=O)NC(CC(=O)NC2CCCCC2C)C(C)C)cc1` (stereo not drawn) gave UPR XBP1 act inactive, Bfl-1 A1 inh inactive, UPR CHOP act inactive and CHOP inhibitor inactive.
`Cn1c(=O)cc(OCCCC(=O)NCCC2=CCCCC2)c2ccccc21` gave UPR XBP1 act inactive, Bfl-1 A1 inh inactive, UPR CHOP act inactive and CHOP inhibitor inactive.
For Fc1ccc(Oc2nccc(-c3ccc(Cl)cc3)n2)cc1 the results were UPR XBP1 act inactive, Bfl-1 A1 inh inactive, UPR CHOP act inactive and CHOP inhibitor 81.
Screening CCCOC(=O)c1c(NC(=O)CSc2nc(-c3ccco3)cc(C(F)(F)F)n2)sc(C(=O)OC)c1C returned UPR XBP1 act inactive, Bfl-1 A1 inh inactive, UPR CHOP act inactive and CHOP inhibitor inactive.
Screening CCN1C(=Nc2ccc(Cl)cc2)SC/C1=C\C(=O)OC returned UPR XBP1 act inactive, Bfl-1 A1 inh inactive, UPR CHOP act inactive and CHOP inhibitor 82.
`O=C1C=C(N(CCO)Cc2ccccc2)c2ccccc2C1=O` gave CHOP inhibitor 89.
Screening Nc1nc(/C=C/c2cccnc2)nc(-c2ccccc2O)n1 returned UPR XBP1 act inactive, Bfl-1 A1 inh inactive, UPR CHOP act inactive and CHOP inhibitor inactive.
CCCCCn1c(N2CCN(c3cccc(Cl)c3)CC2)nc2c1c(=O)[nH]c(=O)n2C was read as UPR XBP1 act inactive, Bfl-1 A1 inh inactive, UPR CHOP act inactive and CHOP inhibitor 86.6.
COc1cccc(C(=O)Nc2nc(-c3ccc(S(=O)(=O)N4CCOCC4)cc3)cs2)c1 was read as UPR XBP1 act inactive, Bfl-1 A1 inh inactive, UPR CHOP act inactive and CHOP inhibitor 83.6.
Cc1ccc2nc(NC(=O)CSCC(=O)OCC(=O)c3ccccc3)sc2c1 was read as Bfl-1 A1 inh inactive and CHOP inhibitor 71.
For COc1cc(CSc2nc(-c3ccccc3)cc(=O)[nH]2)cc(OC)c1 the results were UPR XBP1 act inactive, Bfl-1 A1 inh inactive and UPR CHOP act inactive.
Cc1ccc(-c2noc(CN3CCN(c4ccccc4F)CC3)n2)cc1 was read as UPR XBP1 act inactive, Bfl-1 A1 inh inactive, UPR CHOP act inactive and CHOP inhibitor 74.4.
For Cc1ccc(C(=O)N2CCN(c3ccc(NC(=O)c4ccc(Br)o4)cc3)CC2)cc1 the results were UPR XBP1 act inactive, Bfl-1 A1 inh inactive, UPR CHOP act inactive and CHOP inhibitor 72.
COc1ccc(S(=O)(=O)Nc2ccc3cn[nH]c3c2)cc1C was read as UPR XBP1 act inactive, Bfl-1 A1 inh inactive, UPR CHOP act inactive and CHOP inhibitor inactive.
For Cc1ccc(Sc2cc(NCCCO)c([N+](=O)[O-])c3nonc23)cc1 the results were UPR XBP1 act inactive, Bfl-1 A1 inh inactive, UPR CHOP act inactive and CHOP inhibitor inactive.
`Cc1ccc(-c2nnc(SCC(=O)Nc3nc4c(s3)CCCC4)n2C)cc1` gave UPR XBP1 act inactive, Bfl-1 A1 inh inactive, UPR CHOP act inactive and CHOP inhibitor inactive.
Screening CCc1ccc(-c2nc(CN3CCC(C(=O)N4CCN(c5ccccc5)CC4)CC3)c(C)o2)cc1 returned UPR XBP1 act inactive, Bfl-1 A1 inh inactive, UPR CHOP act inactive and CHOP inhibitor 98.1.
Screening Cc1cc2cc(CNS(=O)(=O)c3ccc4ccccc4c3)ccc2n1C returned UPR XBP1 act inactive, Bfl-1 A1 inh inactive, UPR CHOP act inactive and CHOP inhibitor inactive.
`O=C(CCC1CCN(C(=O)c2ccccc2Cl)CC1)NCc1ccc(F)cc1` gave UPR XBP1 act inactive, Bfl-1 A1 inh inactive and UPR CHOP act inactive.
`Cc1cccc(-c2nnc(SCC#N)n2C)c1` gave UPR XBP1 act inactive, Bfl-1 A1 inh inactive, UPR CHOP act inactive and CHOP inhibitor inactive.
Screening Cc1ccc(NC(=O)CSc2nc3ccc(Nc4nc(N5CCOCC5)nc(N5CCOCC5)n4)cc3s2)cc1 returned UPR XBP1 act 78, Bfl-1 A1 inh 10 and UPR CHOP act inactive.

From PubChem BioAssay
